Test results from ChEMBL document CHEMBL1156683, “Basic 3-hydroxypyridin-4-ones: potential antimalarial agents” (Eur J Med Chem, 2008).

Legend:
[1] = system: Plasmodium falciparum; assay: Antimalarial activity against chloroquine-resistant Plasmodium falciparum TM267TR after 24 hrs by [3H]hypoxanthine; format: functional, organism-based
Summary of the method: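 Clone maintained in human red cells in RPMI 1640 with 10% human serum, 25 mM HEPES and 25 mM NaHCO₃. Cultures were sorbitol-synchronized, washed, then diluted with normal red cells to 1% hematocrit and 0.5% parasitemia. Incubated with serial dilutions of chelator. ³H-hypoxanthine pulse for a further 18 h, then harvested and counted by scintillation. IC₅₀ by non-linear regression of triplicate dose-response curves.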

[2] = system: Rattus norvegicus; assay: Iron-clearing efficiency in po dosed [59Fe]ferritin-loaded Wistar rat assessed as iron removal; format: functional
Summary of the method: (§1)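 Male Wistar rats, normal, fasted, 190–230 g. Hepatocytes labelled with ⁵⁹Fe by tail-vein [⁵⁹Fe]ferritin; chelator given orally 1 h later, controls received water. Individual metabolic cages collected urine and faeces; food allowed 1 h after dosing, water unrestricted. Killed 24 h after ferritin; liver and gastrointestinal tract with contents and faeces gamma counted.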

[3] = Octanol-MOPS buffer distribution coefficient, DC at pH 7.4; format: physicochemical; conditions: octanol/water
Summary of the method: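 Automated continuous-flow filter-probe method, 1-octanol versus 50 mM MOPS buffer pH 7.4, phases mutually presaturated. Compound dissolved in buffer to absorbance 0.5–1.5 units at a preselected wavelength; aqueous phase separated by hydrophilic cellulose filter and read by absorbance. n = 5.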

[4] = system: Rattus norvegicus; assay: Iron-clearing efficiency in po dosed [59Fe]ferritin-loaded Wistar rat assessed as iron mobilization; format: functional; summary of the method: as §1
[5] = Partition coefficient, log P of the compound; format: physicochemical; conditions: octanol/water
Summary of the method: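 Calculated from the measured octanol/MOPS pH 7.4 distribution coefficient divided by the fraction of neutral species at pH 7.4, which is derived from the measured pKa values.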

[6] = Dissociation constant, pKa corresponding to deprotonation of the basic substituent by potentiometric titration; format: physicochemical
Summary of the method: (§2)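 Ligand protonation constants from an automated titration system, potentiometric and spectrophotometric read-outs. Values optimized by non-linear least-squares regression, accuracy ±0.02 pH unit.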

[7] = Dissociation constant, pKa corresponding to dissociation of the 3-hydroxyl group by potentiometric titration; format: physicochemical; summary of the method: as §2
[8] = Dissociation constant, pKa corresponding to dissociation of the 3-hydroxyl group by spectrophotometric titration; format: physicochemical; summary of the method: as §2
[9] = Dissociation constant, pKa corresponding to protonation of the 4-hydroxy group by spectrophotometric titration; format: physicochemical; summary of the method: as §2
[10] = Dissociation constant, pKa corresponding to deprotonation of the basic substituent by spectrophotometric titration; format: physicochemical; summary of the method: as §2
[11] = Dissociation constant, pKa corresponding to protonation of the 4-hydroxy group by potentiometric titration; format: physicochemical; summary of the method: as §2

Row | Compound | IC50 [1] | Activity [2] | D [3] | Activity [4] | logP [5] | pKa [6] | pKa [7] | pKa [8] | pKa [9] | pKa [10] | pKa [11]
1 | CCn1ccc(=O)c(O)c1C(C)O (stereo unspecified) | 45 µM | 44.5% | 0.266 | 48.4% | -0.557 | – | – | – | – | – | –
2 | Cn1c(CO)cc(=O)c(O)c1CN1CCCCC1 | 29 µM | – | 1.636 | – | 0.295 | 6.74 | 10.5 | 10.4 | 2.41 | 6.67 | 2.14
3 | Cn1c(CO)cc(=O)c(O)c1CN1CCOCC1 | 35 µM | – | 0.17 | – | -0.765 | 5.1 | 9.77 | 9.75 | 2.14 | 4.99 | 1.98
4 | Cc1c(O)c(=O)ccn1CCN1CCCCC1 | 35 µM | 18.8% | 0.96 | 22.7% | 0.31 | 7.42 | 9.63 | 9.71 | 2.88 | 7.47 | 2.77
5 | O=c1ccn(CCN2CCCCC2)c(CO)c1O | 10 µM | 19.4% | 0.501 | 23.3% | 0.019 | 7.35 | 9.28 | 9.24 | 2.2 | 7.43 | 2.25
6 | Cc1c(O)c(=O)ccn1CCN(C)C | 80 µM | 9.1% | 0.154 | 13% | -0.657 | 7.05 | 9.75 | 9.58 | 2.86 | 7.02 | 2.74
7 | Cn1cc(O)c(=O)cc1CN1CCCCC1 | 31 µM | – | 3.493 | – | 0.64 | 6.74 | 8.85 | 8.86 | 2.16 | 6.72 | 2.15
8 | CC(O)c1c(O)c(=O)ccn1CCN1CCCCC1 (stereo unspecified) | 8 µM | 19.2% | 0.908 | 23.1% | 0.242 | 7.37 | 8.7 | 8.73 | 2.14 | 7.35 | 2.17
9 | CCc1c(O)c(=O)ccn1CCCn1ccnc1 | 65 µM | 2.9% | 0.42 | 6.8% | -0.326 | 6.55 | 9.71 | 9.66 | 3.15 | 6.47 | 3.09
10 | Cc1c(O)c(=O)ccn1CCCn1ccnc1 | 85 µM | 1.4% | 0.344 | 5.3% | -0.392 | 6.6 | 9.92 | 9.82 | 3.08 | 6.71 | 3.13
11 | CCN(CC)CCn1ccc(=O)c(O)c1C | 50 µM | 8.5% | 0.493 | 12.4% | 0.059 | 7.53 | 9.65 | 9.6 | 2.66 | 7.5 | 2.63
12 | CCc1c(O)c(=O)ccn1CCN1CCCCC1 | 25 µM | 26.5% | 4.591 | 30.4% | 0.946 | 7.34 | 9.67 | 9.7 | 2.74 | 7.38 | 2.73
13 | Cc1c(O)c(=O)ccn1CCN1CCOCC1 | 50 µM | – | 0.122 | – | -0.909 | 4.89 | 9.71 | 9.68 | 2.64 | 4.91 | 2.67
14 | Cc1cc(=O)c(O)c(CN2CCCCC2)n1C | 23 µM | – | 2.536 | – | 0.559 | 7.07 | 10.8 | 10.3 | 2.73 | 6.98 | 2.5
15 | CCc1c(O)c(=O)ccn1CCN(C)C | 85 µM | 16.4% | 0.538 | 20.3% | -0.114 | 6.88 | 9.66 | 9.58 | 2.68 | 7.16 | 2.62
16 | O=c1cc(CN2CCCCC2)n(CCN2CCCCC2)cc1O | 21.5 µM | – | 26.11 | – | 1.84 | 7.58 | 8.83 | 8.95 | 2.04 | 7.6 | 1.16
17 | Cc1cc(=O)c(O)c(CN2CCOCC2)n1C | 50 µM | – | 0.364 | – | -0.435 | 4.89 | 10.1 | 9.72 | 2.43 | 4.82 | 2.38
18 | CCc1c(O)c(=O)ccn1CC | 55 µM | 54.4% | 1.79 | 58.3% | 0.257 | – | – | – | – | – | –
19 | Cc1c(O)c(=O)ccn1C [DEFERIPRONE] | 67.5 µM | 9.5% | 0.17 | 13.4% | – | – | – | – | – | – | –
